For 7 compounds, IC50 results are on record in ChEMBL document CHEMBL1157416, “Novel open-chain cytochalsins from the marine-derived fungus Spicaria elegans” (J Nat Prod, 2008).

Holding throughout (format): functional, cell-based
Assay [1] deals with P388. As to the kind of experiment: Cytotoxicity against mouse P388 cells after 72 hrs by MTT assay. The conditions noted are these: P388, 72 h. In a few lines:
(§1)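 Cells grown in RPMI-1640 with 10% FBS, 5% CO2/95% air, 37 °C; plated at 5 × 10^4 cells/mL, preincubated 24 h, then compounds added in DMSO at several concentrations for 72 h. MTT (5 mg/mL) added for 4 h, medium replaced by DMSO to dissolve formazan, absorbance read at 570 nm; IC50 values reported.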

The test system of assay [2] is A549. As to the kind of experiment: Cytotoxicity against human A549 cells after 72 hrs by MTT assay. To be noted: A549, 72 h. An outline of the steps: as §1
Assay [3] concerns HL-60. In words: Cytotoxicity against human HL60 cells after 72 hrs by MTT assay. To be noted: HL-60, 72 h. An outline of the steps:
as §1

The subject of assay [4] is Bel-7402. As to the kind of experiment: Cytotoxicity against human BEL-7402 cells after 72 hrs by MTT assay. To be noted: Bel-7402, 72 h. An outline of the steps: as §1

SMILES strings stand for the structures.

Regarding `C/C1=C/CC(=O)O[C@@]23C(=O)N[C@@H](Cc4ccc(O)cc4)[C@@H]2[C@H](C)[C@@]2(C)O[C@H]2[C@@H]3/C=C/C[C@H](C)C1=O`, the IC50 in assay [1] came to 79 µM; in assay [2], 96 µM; in assay [3] it was 66 µM; in assay [4] it was 94 µM.
Turning to `C=C1[C@@H](C)[C@H]2[C@H](Cc3ccccc3)NC(=O)[C@@]2(O)[C@@H](/C=C/C[C@H](C)[C@@H](O)[C@@H](C)O)[C@@H]1O` [CYTOCHALASIN Z10], the IC50 in assay [1] is over 100 µM; in assay [2] it was 9.6 µM; in assay [3], 69 µM; in assay [4], over 100 µM.
For `C=C1[C@@H](C)[C@H]2[C@H](Cc3ccccc3)NC(=O)[C@@]2(O)[C@@H](/C=C/C[C@H](C)C(=O)[C@H](C)O)[C@@H]1O` [CYTOCHALASIN Z11], the IC50 in assay [1] is 69 µM; in assay [2], 4.3 µM; in assay [3], 45 µM; in assay [4], over 100 µM.
The like results for `CC1=C(C)[C@H]2[C@H](Cc3ccccc3)NC(=O)[C@@]2(O)[C@@H](/C=C/C[C@H](C)[C@@H](O)[C@@H](C)O)[C@@H]1O` [CYTOCHALASIN Z12] were, in that order, over 100 µM, 92 µM, 89 µM and over 100 µM.
Regarding `CC1=C(C)[C@H]2[C@H](Cc3ccccc3)NC(=O)[C@@]2(O)[C@@H](/C=C/C[C@H](C)C(=O)[C@H](C)O)[C@@H]1O` [CYTOCHALASIN Z13], the IC50 is 67 µM in assay [1], 76 µM in assay [2], 80 µM in assay [3] and 88 µM in assay [4].
The like results for `CC(=O)[C@@H](O)[C@@H](C)C/C=C/[C@H]1[C@H](O)C(C)=C(C)[C@H]2[C@H](Cc3ccccc3)NC(=O)[C@@]12O` [CYTOCHALASIN Z14] were, in that order, over 100 µM, over 100 µM, over 100 µM and over 100 µM.
Regarding `CC(=O)[C@H](O)[C@@H](C)C/C=C/[C@H]1[C@H](O)C(C)=C(C)[C@H]2[C@H](Cc3ccccc3)NC(=O)[C@@]12O` [CYTOCHALASIN Z15], the IC50 in assay [1], in assay [2], in assay [3] and in assay [4] was over 100 µM each time.
